Measurements published in ChEMBL document CHEMBL1147021, “Novel indole inhibitors of IMPDH from fragments: synthesis and initial structure-activity relationships” (Bioorg Med Chem Lett, 2006).
In brackets after ≈: the same amount, converted by molar mass. Blank lines part the entries; values can stand above or below the compound they belong to.

Key:
[1] = molecular target: T1, Inosine-5'-monophosphate dehydrogenase 2 (Homo sapiens, UniProt P12268); test: Inhibition of IMPDH2 at 30 uM
[2] = molecular target: T1, Inosine-5'-monophosphate dehydrogenase 2; test: Inhibition of IMPDH2
PBMC = test: Antiproliferative activity against PBMC; type: functional, cell-based; conditions: Homo sapiens
[3] = Apparent permeability in Caco-2 cell from apical to basolateral; type: ADME, cell-based; conditions: human
Summary of the method: (§1)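 Caco-2 monolayers (10-21 day culture, passage 30-40), confluence confirmed by TEER; medium replaced by HBSS pH 7.4. Test compound 1 µM, cassetted with 2 reference compounds (10 µM), added apically or basolaterally (n = 4); 2 h at 37 °C, 5% CO2. Receiver side analysed by LC-MSMS; Papp normalised to the known Papps of the reference compounds.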

[4] = Distribution coefficient Log D of compound at pH 7.4; type: physicochemical; conditions: octanol/water
Summary of the method: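 Compound (1–2 mg) shaken for 1 h at 750 osc/min with octanol and pH 7.4 phosphate buffer (0.1 M KH2PO4/NaOH), each presaturated with the other for 18 h. Both layers filtered through 0.2 µm PTFE and analysed by HPLC. Log D taken as log of normalised peak area in octanol over that in buffer.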

[5] = Aqueous solubility at pH 5; type: physicochemical
Summary of the method: (§2)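 Solid compound (0.5 mg) shaken in 150 mM phosphate buffer at room temperature for 90 min, then filtered. Filtrate concentration measured by HPLC (UV 254 nm) against a three-point calibration curve made from DMSO stocks. Done in duplicate at pH 7.4 and pH 5.0.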

[6] = Apparent permeability in Caco-2 cell from basolateral to apical; type: ADME, cell-based; conditions: human; summary of the method: as §1
[7] = Aqueous solubility at pH 7.4; type: physicochemical; summary of the method: as §2

IC50 [1]: Not Active
SMILES: N#Cc1c[nH]c2c(OCc3ccccc3)cccc12

IC50 [2]: 364 nM
Papp A→B [3]: 6.5 ×10⁻⁶ cm/s
logD [4]: 2.01
solubility [5]: 8 µg/mL (≈ 22.9 µM)
Papp B→A [6]: 9.3 ×10⁻⁶ cm/s
SMILES: O=S(=O)(Nc1ccc2c(-c3ccncc3)c[nH]c2c1)c1ccccc1
IC50 (PBMC): 14 µM

IC50 [2]: 21000 nM
SMILES: Cn1cc(C#N)c2ccc(NS(=O)(=O)Cc3ccccc3)cc21

Papp A→B [3]: 36.7 ×10⁻⁶ cm/s
logD [4]: 2.3
Papp B→A [6]: 37.4 ×10⁻⁶ cm/s
SMILES: Cn1cc(C#N)c2ccccc21

IC50 [2]: 19500 nM
SMILES: CN(C(=O)Nc1cccc2c(-c3ccncc3)c[nH]c12)c1ccccc1

Papp A→B [3]: 26.2 ×10⁻⁶ cm/s
logD [4]: 2.81
Papp B→A [6]: 23.9 ×10⁻⁶ cm/s
SMILES: c1ccc2c(-c3ccncc3)c[nH]c2c1
IC50 (PBMC): 28 µM

IC50 [2]: 586 nM
SMILES: CCOC(=O)c1ccc2c(-c3ccncc3)c[nH]c2c1

IC50 [2]: 17000 nM
SMILES: CN(C(=O)Nc1ccc2c(C#N)cn(C)c2c1)c1ccccc1

IC50 [1]: Not Active
SMILES: CCn1cc(C#N)c2ccc(NS(=O)(=O)Cc3ccccc3)cc21

IC50 [2]: 1360 nM
SMILES: O=C(NOCc1ccccc1)Nc1cccc2c(-c3ccncc3)c[nH]c12

IC50 [2]: 722 nM
SMILES: Cn1cc(C#N)c2ccc(NC(=O)Nc3ccccc3)cc21
IC50 (PBMC): 14 µM

IC50 [2]: 76 nM
solubility [7]: 3.2 µg/mL (≈ 8.93 µM)
Papp A→B [3]: 6.5 ×10⁻⁶ cm/s
logD [4]: 3.54
solubility [5]: 17.5 µg/mL (≈ 48.8 µM)
Papp B→A [6]: 7.3 ×10⁻⁶ cm/s
SMILES: O=C(NOCc1ccccc1)Nc1ccc2c(-c3ccncc3)c[nH]c2c1
IC50 (PBMC): 4.6 µM

IC50 [2]: 222 nM
SMILES: Cc1[nH]c2cc(NS(=O)(=O)c3ccccc3)ccc2c1-c1ccncc1

IC50 [2]: 1170 nM
solubility [7]: 4 µg/mL (≈ 12.5 µM)
Papp A→B [3]: 19.3 ×10⁻⁶ cm/s
logD [4]: 2.74
solubility [5]: 4.5 µg/mL (≈ 14 µM)
Papp B→A [6]: 19.1 ×10⁻⁶ cm/s
SMILES: Cn1cc(C#N)c2ccc(NC(=O)NOCc3ccccc3)cc21
IC50 (PBMC): 17 µM

IC50 [2]: 128 nM
SMILES: Cc1[nH]c2cc(NC(=O)N(C)c3ccccc3)ccc2c1-c1ccncc1

IC50 [2]: 71800 nM
SMILES: N#Cc1c[nH]c2cc(OCc3ccccc3)ccc12

IC50 [1]: Not Active
SMILES: N#Cc1c[nH]c2cc(N)ccc12

IC50 [2]: 15400 nM
SMILES: CN(C(=O)Nc1ccc2c(C#N)c[nH]c2c1)c1ccccc1

IC50 [2]: 4040 nM
SMILES: CNOC(=O)Nc1ccc2c(C#N)cn(C)c2c1

IC50 [1]: Not Active
SMILES: O=C(Nc1ccccc1)Nc1ccc2c(-c3ccncc3)c[nH]c2c1

IC50 [2]: 6210 nM
SMILES: O=S(=O)(Nc1cccc2c(-c3ccncc3)c[nH]c12)c1ccccc1

Inhibition [1]: 48%
SMILES: N#Cc1c[nH]c2cc(Nc3nc4ccccc4o3)ccc12

IC50 [2]: 84 nM
Papp A→B [3]: 14.3 ×10⁻⁶ cm/s
logD [4]: 2.93
solubility [5]: 42 µg/mL (≈ 123 µM)
Papp B→A [6]: 6.7 ×10⁻⁶ cm/s
SMILES: CN(C(=O)Nc1ccc2c(-c3ccncc3)c[nH]c2c1)c1ccccc1
IC50 (PBMC): 12 µM

IC50 [2]: 456 nM
SMILES: c1ccc(-c2ccc3c(-c4ccncc4)c[nH]c3c2)cc1
IC50 (PBMC): 10 µM

IC50 [2]: 7850 nM
SMILES: CN(C(=O)Nc1cccc2c(C#N)cn(C)c12)c1ccccc1

IC50 [2]: 1110 nM
SMILES: CONC(=O)Nc1ccc2c(-c3ccncc3)c[nH]c2c1

IC50 [2]: 7680 nM
SMILES: Cn1cc(C#N)c2ccc(NS(=O)(=O)c3ccccc3)cc21

IC50 [2]: 58400 nM
SMILES: Cn1cc(C#N)c2cccc(Nc3nc4ccccc4o3)c21
